For orientation: GI50 means the concentration at which growth is held to half of that of the control.

Holding throughout (assay type): functional
Test [1] is described as follows: Growth inhibition of human HCC827 cells assessed as ATP level after 96 hrs by CellTiter-Glo assay. To be noted: HCC827, 96 h. In short, it runs like this: (§1)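 NSCLC lines maintained as in earlier work and authenticated by mutational analysis and SNP arrays. Cells were plated in 384-well format and allowed 24 h before compound addition as 10 threefold serial dilutions (DMSO stocks). After 96 h, viability was read as cellular ATP by CellTiter-Glo. GI50 was fitted with an R package.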
In general terms: Cellular ATP, detected with luciferase, serves as a proxy for viable cell number.

Another test deals with Calu-6. Briefly: Growth inhibition of human Calu6 cells assessed as ATP level after 96 hrs by CellTiter-Glo assay. To be noted: Calu-6, 96 h. In short, it runs like this:
as §1

The nature of test [2]: Growth inhibition of human HCC366 cells assessed as ATP level after 96 hrs by CellTiter-Glo assay. To be noted: HCC366, 96 h. A digest of the protocol: as §1
The subject of the next test is DV-90. Nature of the test: Growth inhibition of human DV90 cells assessed as ATP level after 96 hrs by CellTiter-Glo assay. The settings on record: DV-90, 96 h. A digest of the protocol:
as §1

For a further test, the system named is NCI-H322M. Nature of the test: Growth inhibition of human NCI-H322M cells assessed as ATP level after 96 hrs by CellTiter-Glo assay.

`CN(C)C/C=C/C(=O)Nc1ccc2c(C#N)cnc(Nc3cccc(Br)c3)c2c1`: the GI50 in test [1] came to 14.3 µM; in the test on Calu-6 it was 16.4 µM; in test [2], 16.6 µM; in the test on DV-90, 18.4 µM; with NCI-H322M, 21.4 µM.

The record behind these values is ChEMBL document CHEMBL1641579, “Synthesis and biological evaluation of 7-substituted-1-(3-bromophenylamino)isoquinoline-4-carbonitriles as inhibitors of myosin light chain kinase and epidermal growth factor receptor” (Bioorg Med Chem, 2011).
